Screening data deposited in PubChem BioAssay by The Scripps Research Institute Molecular Screening Center.
DAGLB inhibitor = DAGLB lipase inhibitors, primary screen, biochemical, fluorescence, HTS. Diacylglycerol lipase-beta (Homo sapiens), Q8NCG7. HEK293T DAGLB membrane lysate, EnzChek fluorogenic substrate. inhibition, % at 5.17 µM. 340,000 compounds, 0.059% hits; in the data active = inhibition above about 34%;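 note: 0% = enzyme with vehicle and 100% = wells lacking enzyme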
SIAE inh = human SIAE inhibitors, primary screen, biochemical, fluorescence polarization, FP-Rh probe, 1536-well HTS; SIAE FP-Rh probe binding; inhibition, % at 9.66 µM; Sialate O-acetylesterase (Homo sapiens), Q9HAT2; 370,000 compounds, 0.69% hits; AID 1053197, 2014;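 active = inhibition above a cutoff: mean of compounds within the control limits plus 3 SD of those, cut at about 17% in these data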;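 note: 0% = plate median of compound wells and 100% = probe without SIAE protein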
TCR CD3 inh = inhibitors of human TCR-CD3 interaction, primary screen, biochemical, fluorescence, TAMRA-labeled TCR probe; inhibition, % at 9.4 µM; T-cell receptor (TCR); 360,000 compounds, 0.37% hits; AID 651800, 2012;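 note: recombinant mutant TCR 2C K166C tagged with TAMRA read by polarization; 0% = receptor in buffer alone and 100% = receptor with positive control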
ABHD4 inh = ABHD4 inhibitors, primary screen, biochemical, fluorescence polarization, mouse | (Lyso)-N-acylphosphatidylethanolamine lipase (Mus musculus), Q8VD66 | purified mABHD4, FP-Rh probe fluorescence polarization | inhibition, % at 8.92 µM | 370,000 compounds, 0.54% hits | AID 720543, 2013;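 active = inhibition exceeding the mean over every tested compound plus 3 SD, cut at about 30% in these data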;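 note: 0% = plate median of compound wells and 100% = S159A mutant with DMSO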
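Assay system: Wild-type mouse ABHD4 protein | Medium: HEPES pH 7.0 buffer, 150 mM NaCl, 0.01% Pluronic F-127 | Incubation: Enzyme–compound pre-incubation 45 min, then probe 60 min, both 25 °C | Technique: Fluorescence polarization with parallel and perpendicular emission, 525/598 nm | Evaluation: % inhibition of FP-Rh probe binding versus controls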
HTRA1 inh = HTRA1 serine protease inhibitors, primary screen, biochemical, fluorescence polarization, HTS; Q92743; recombinant HTRA1, FP-rhodamine activity-based probe; inhibition, % at 5.96 µM; 340,000 compounds, 0.5% hits; in the data active = inhibition above about 36%;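 note: 0% = enzyme with DMSO and 100% = wells lacking enzyme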
Target sequence (Q92743 whole entry, looked up): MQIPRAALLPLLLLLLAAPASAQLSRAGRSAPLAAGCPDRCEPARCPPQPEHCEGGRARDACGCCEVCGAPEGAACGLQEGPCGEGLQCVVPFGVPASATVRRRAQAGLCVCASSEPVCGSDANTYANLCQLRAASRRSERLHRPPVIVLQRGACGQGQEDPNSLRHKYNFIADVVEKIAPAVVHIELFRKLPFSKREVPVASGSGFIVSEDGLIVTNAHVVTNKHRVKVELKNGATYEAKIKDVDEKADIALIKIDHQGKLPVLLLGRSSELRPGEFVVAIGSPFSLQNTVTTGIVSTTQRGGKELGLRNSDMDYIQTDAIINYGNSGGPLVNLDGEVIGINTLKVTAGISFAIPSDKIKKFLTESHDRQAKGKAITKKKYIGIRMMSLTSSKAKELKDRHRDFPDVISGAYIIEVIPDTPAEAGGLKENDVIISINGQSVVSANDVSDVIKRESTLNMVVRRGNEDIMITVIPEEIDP
HTRA1 conf = HTRA1 protease inhibitors, retest, confirmation, biochemical, fluorescence polarization; inhibition, % at 5.96 µM; 1,600 compounds, 66% hits; shares compounds with HTRA1 inh; recombinant HTRA1, FP-rhodamine activity-based probe;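 active = mean inhibition over three repeats above a set limit taken from the earlier primary screen, cut at about 37% in these data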;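 note: 0% = HTRA1 with DMSO and 100% = wells lacking HTRA1; inhibitors block probe binding so polarization drops and inhibition rises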
BSA probe FL = compounds interfering with TAMRA-BSA probe, counter-screen for TCR-CD3 interaction inhibitor project, biochemical, fluorescence, TAMRA-labeled BSA; inhibition, % at 9.4 µM; 1,200 compounds, 10% hits; shares compounds with TCR CD3 inh; AID 652035, 2013; TAMRA-labeled BSA probe fluorescence counterscreen; in the data active = inhibition above about 23%;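 note: 0% = buffer low control and 100% = reference high control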
TCR-CD3 conf = TCR-CD3 interaction inhibitors, retest, confirmation, biochemical, fluorescence, TAMRA-labeled TCR probe; shares compounds with TCR CD3 inh; TAMRA-labeled TCR probe fluorescence binding assay; inhibition, % at 9.4 µM; 1,200 compounds, 48% hits; AID 652036, 2013
ABHD4 confirm = ABHD4 inhibitors, retest, confirmation, biochemical, fluorescence polarization, mouse; inhibition, % at 8.92 µM; shares compounds with ABHD4 inh; purified mABHD4, FP-Rh probe fluorescence polarization; 1,800 compounds, 55% hits; AID 720658, 2013;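 active = mean inhibition across replicates above the hit cutoff set in the primary screen, cut at about 30% in these data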;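 note: 0% = wild-type ABHD4 with DMSO and 100% = catalytically dead S159A mutant with DMSO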
* marks the source's active call; other numbers are inactive results; / = no result given. Rows were chosen to be rich in hits. Some 1.6% of all compounds tested hit in one or more screens of this group. Cut-off read from the data, not from the text of the source, unless noted: active = inhibition above about 19%; inactive = the rest.

SMILES	DAGLB inhibitor	SIAE inh	TCR CD3 inh	ABHD4 inh	HTRA1 inh	HTRA1 conf	ABHD4 confirm	others
Cc1ccc(NC(=S)NNc2ccc(C(=O)O)cc2[N+](=O)[O-])cc1C	4.8	7.5	28.1*	69.5*	48.8*	40.6*	47.4*	BSA probe FL=-4.3;TCR-CD3 conf=14.9
Cc1ccc(O)c(N=Cc2cc(Cc3ccccc3)cc([N+](=O)[O-])c2O)c1	23.0	-5.6	5.5	34.9*	57.9*	60.7*	15.6
COC(=O)[C@]12C[C@H](CC(=O)NCCCN3CCCC3=O)C(=O)N(Cc3ccc(Cl)cc3Cl)C1=C[C@H](C(C)C)O[C@@H]2C1CC1	/	-1.0	/	6.2	/	/	/
NC(=S)N=Nc1c(O)cc(O)c2[nH]c(=O)ccc12	0.8	12.1	29.6*	33.8*	60.9*	42.9*	77.2*
O=C(N/N=C/c1ccco1)c1cccc(N2CCCC2=O)c1	0.2	0.2	6.1	12.8	11.8	/	/
O=C(O)COc1ccccc1C(Nc1ccccn1)c1cc(Cl)c2cccnc2c1O (stereo not drawn)	9.8	12.4	5.0	32.8*	73.8*	83.7*	24.0
C[C@H](O)[C@@H]1CN2CCc3ccc(N4CCOCC4)cc3[C@@H]2C[C@@H]1N(C)C(=O)c1cccc(Cl)c1	/	6.9	/	2.5	/	/	/
CCCCNC(=O)C1CCCN1C(=O)Nc1cccc(C)c1 (stereo not drawn)	/	4.5	/	6.1	/	/	/
O=C1CCCc2c1cc(C(=O)NCCCN1CCOCC1)c(=O)n2-c1ccc(Cl)cc1	0.1	9.7	-6.0	3.8	-2.7	/	/
CC[C@H](NC(=O)[C@@H](Cc1ccccc1)NC(=O)[C@H]1O[C@@H](n2cnc3c(=O)[nH]c(N)nc32)[C@H](O)[C@@H]1O)c1ccccc1	/	4.4	-3.3	8.2	/	/	/
c1cc2c3c(cccc3c1)NN=N2	8.6	7.6	-1.2	32.8*	37.3*	33.4	27.1
CC(=O)Nc1csc2ccccc12	-1.3	-4.8	4.5	0.5	3.1	/	/
CCCCOCC1CN(CCCC)S(=O)(=O)c2c(cccc2N2CCCCC2)O1 (stereo not drawn)	/	7.7	-1.9	-5.1	/	/	/
COc1ccc(-c2cc(-c3nnc(SCC(=O)NC4CCCCC4)n3N)[nH]n2)cc1	/	-3.5	/	4.9	/	/	/
O=C1C(NS(=O)(=O)c2ccccc2)=C(N2CCN(c3ccc(F)cc3)CC2)C(=O)c2ccccc21	26.9	2.2	-5.6	52.5*	48.0*	63.3*	63.1*
CCC1OC2(C)OC(=N)C1(C#N)C(C#N)(C#N)C2c1ccccc1 (stereo not drawn)	0.7	6.8	8.1	11.3	12.3	/	/
COc1cccc(C2CC=C(C(=O)O)CN2S(=O)(=O)c2ccc(C)cc2)c1 (stereo not drawn)	/	-2.8	/	9.0	/	/	/
CC(C)=CCC[C@@]1(C(=O)O)[C@@H]2C/C=C(\C)CC/C=C(\C)CC[C@H]1[C@]1(CC2)CO1	/	1.1	/	-12.2	/	/	/
Cc1ccc(SCc2cc(=O)c3c(=O)n(-c4ccccc4)[nH]c3[nH]2)cc1	19.0	16.1	2.2	54.4*	56.0*	8.4	34.5*
COc1ccc(-c2nnc(SCC(=O)N/N=C\C=C/c3ccco3)n2-c2ccc(C)cc2)cc1	/	-7.0	/	-1.1	/	/	/
Cc1occc1-c1nnc(SCC(=O)Nc2ccccn2)n1-c1ccccc1	/	-2.2	/	4.0	/	/	/
CCCCCN1CC(=O)N2Cc3[nH]c4ccccc4c3C[C@H]2C1=O	3.0	-1.6	-3.9	-5.7	-0.5	/	/
CCCCCCC(=O)NC1CCCCN(Cc2ccc(C)cc2)C1=O (stereo not drawn)	/	-2.5	/	2.3	/	/	/
CC1CCN(C2=C(NS(=O)(=O)c3ccc(Br)cc3)C(=O)c3ccccc3C2=O)CC1	24.8	8.4	-2.3	40.6*	36.3*	86.3*	65.4*
FC(F)(F)c1ccc(Cn2ccc3ccc(-c4ccc5ccn(Cc6ccc(C(F)(F)F)cc6)c5c4)cc32)cc1	/	2.9	/	-0.5	/	/	/
SMILES	DAGLB inhibitor	SIAE inh	TCR CD3 inh	ABHD4 inh	HTRA1 inh	HTRA1 conf	ABHD4 confirm	others
CC(C)c1cc2c(c(O)c1O)[C@@]13CCCC(C)(C)C1CC2OC3=O (stereo partly drawn)	22.8	20.1*	-2.9	30.9*	48.3*	18.5	26.2
CCN(CC)c1ccc(/C=N/Nc2ccc(C)cc2)c(O)c1	-0.4	13.3	3.5	30.9*	42.4*	19.7	31.4*
N#Cc1ccc(NC(=O)OC2CCC23CCC(c2ccccc2)CC3)cc1 (stereo not drawn)	/	-25.6	/	-44.1	/	/	/
O=C1OC(c2ccc3ccccc3c2O)(c2ccc3ccccc3c2O)c2ccccc21	8.0	11.9	0.7	43.8*	36.2*	44.0*	48.0*
Cc1ccc2c(c1)c1ccc3c(c1n2C)C(=O)C=CC3=O	9.1	-8.6	0.5	67.8*	40.1*	61.6*	84.8*
Cc1ccc(C(=O)OC(C)C(=O)Nc2ccc(S(N)(=O)=O)cc2)cc1S(=O)(=O)N1CCOCC1 (stereo not drawn)	0.5	0.9	6.5	0.0	2.0	/	/
O=C(CNc1ccc(F)cc1)N/N=C/c1c(O)ccc2ccccc12	2.7	15.5	8.5	18.5	32.1	/	/
Cc1cccc(C)c1N=Nc1c(C)cc(O)cc1C	18.8	10.7	3.0	32.4*	47.0*	50.5*	38.5*
COc1ccc2noc3c2c1C(=O)c1ccccc1-3	-213.5	17.5*	22.3*	54.1*	62.8*	45.1*	29.3	BSA probe FL=44.1*;TCR-CD3 conf=28.6*
Cc1cc(SCC(=O)N/N=C/c2ccc(O)c(O)c2)nc2ccccc12	13.1	3.2	25.7*	34.6*	78.5*	74.0*	31.5*	BSA probe FL=-9.8;TCR-CD3 conf=39.0*
Cc1ccc(S(=O)(=O)Nc2cc(Cl)c(O)c3ncccc23)cc1	12.4	16.9	-7.3	48.5*	70.4*	54.5*	56.9*
O=S(=O)(O)c1cc(Cl)cc(N=Nc2ccc(O)cc2O)c1O	-64.1	6.8	64.8*	69.7*	39.8*	38.2*	-14.4	BSA probe FL=65.4*;TCR-CD3 conf=54.0*
Oc1ccc(/C=N/N(Cc2ccccc2)c2ccccc2)c(O)c1O	11.8	15.3	10.1	34.5*	67.8*	55.2*	45.7*
CCC(C)NC(=O)CNc1nnnn1-c1ccccc1 (stereo not drawn)	/	2.7	/	1.1	/	/	/
O=C(CSc1nc2ccccc2o1)N/N=C/c1ccc(O)c(O)c1	3.7	16.1	12.8	34.3*	36.8*	65.9*	29.0
CCOc1ccc(N(CC(=O)Nc2c(C)n(C)n(-c3ccccc3)c2=O)S(=O)(=O)c2cccc3cccnc23)cc1	/	-2.4	/	-7.1	/	/	/
